The record followed here is ChEMBL document CHEMBL3864175, “Sulfonamides as Selective NaV1.7 Inhibitors: Optimizing Potency and Pharmacokinetics to Enable in Vivo Target Engagement” (ACS Med Chem Lett, 2016).

Where only a bound is given, the exact number is not on record here.

Data set [1] in a line: Apparent permeability in MDCK cells. In kind it is ADME, cell-based, Canis lupus familiaris. The note with it: dog. In short, it runs like this:
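Apparent permeability measured in parental MDCK cells.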

Data set [2] can be described thus: Clearance in rat at 0.5 mg/kg, iv by LC-MS/MS analysis. The note with it: in vivo. In kind it is ADME, organism-based. The method in brief:
(§1)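 Male rats, n = 2 per group, dosed intravenously at 0.5 mg/kg as a solution in 100% DMSO. Unbound clearance is derived from total clearance.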

Data set [3] in a line: Unbound clearance in rat at 0.5 mg/kg, iv by LC-MS/MS analysis. In kind it is ADME, organism-based. The note with it: in vivo. The method in brief: as §1
Data set [4] in a line: Fraction unbound in rat plasma at 5 uM measured after 45 mins by LC-MS/MS analysis. It is filed as ADME, cell-free.
Data set [5] in a line: Intrinsic clearance in human liver microsomes at 1 uM measured after 40 mins in presence of NADPH by LC-MS/MS analysis. The note with it: read-out: CLH. In kind it is ADME. In short, it runs like this: (§2)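 Clearance measured in rat or human liver microsomes. Test compound at 1 μM, microsomal protein at 250 μg/mL.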
For orientation: Liver microsomes are vesicles of endoplasmic reticulum, rich in cytochrome P450 enzymes.

Data set [6] is described as follows: Intrinsic clearance in rat liver microsomes at 1 uM measured after 40 mins in presence of NADPH by LC-MS/MS analysis. The note with it: read-out: CLH. It is filed as ADME. In short, it runs like this:
as §2

Data set [7] can be described thus: Dissociation constant, pKa of the compound at pH 1.7 to 11.2 by capillary electrophoresis method. In kind it is physicochemical. The method in brief:
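pKa values calculated from capillary electrophoresis data collected over pH 1.7 to 11.2.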

A short description of data set [8]: Apparent permeability in MDCK cells assessed as drug recovery. It is filed as ADME, cell-based, Canis lupus familiaris. The note with it: dog, read-out: Drug recovery.
Data set [9] has as its target Sodium channel protein type 9 subunit alpha (Homo sapiens, UniProt Q15858). As to the kind of experiment: Inhibition of human Nav1.7 expressed in HEK293 cells assessed as inhibition of sodium current at holding potential of -125 mV measured for 3 to 5 mins by whole cell voltage clamp method. It is filed as cell-based.
Data set [10] addresses Sodium channel protein type 5 subunit alpha (Homo sapiens, UniProt Q14524). As to the kind of experiment: Inhibition of human Nav1.5 expressed in HEK293 cells assessed as inhibition of sodium current at holding potential of -125 mV measured for 3 to 5 mins by whole cell voltage clamp method. In kind it is cell-based.
Data set [11] is described as follows: Stability in bile duct cannulated Sprague-Dawley rat assessed as parent compound level in bile at 6.67 mg/kg, iv administered through catheter measured after 2 and 4 hrs post dose by LC-MS/MS analysis. In kind it is ADME, organism-based. The note with it: in vivo.
The nature of data set [12]: Drug metabolism in bile duct cannulated Sprague-Dawley rat urine assessed as metabolite formation at 6.67 mg/kg, iv administered through catheter measured after 2 and 4 hrs post dose by LC-MS/MS analysis. The note with it: in vivo. It is filed as ADME, organism-based.
Data set [13] in a line: Selectivity index, ratio of IC50 for human Nav1.5 expressed in HEK293 cells to IC50 for human Nav 1.7 expressed in HEK293 cells.

Chain of Sodium channel protein type 9 subunit alpha (Q15858 whole entry): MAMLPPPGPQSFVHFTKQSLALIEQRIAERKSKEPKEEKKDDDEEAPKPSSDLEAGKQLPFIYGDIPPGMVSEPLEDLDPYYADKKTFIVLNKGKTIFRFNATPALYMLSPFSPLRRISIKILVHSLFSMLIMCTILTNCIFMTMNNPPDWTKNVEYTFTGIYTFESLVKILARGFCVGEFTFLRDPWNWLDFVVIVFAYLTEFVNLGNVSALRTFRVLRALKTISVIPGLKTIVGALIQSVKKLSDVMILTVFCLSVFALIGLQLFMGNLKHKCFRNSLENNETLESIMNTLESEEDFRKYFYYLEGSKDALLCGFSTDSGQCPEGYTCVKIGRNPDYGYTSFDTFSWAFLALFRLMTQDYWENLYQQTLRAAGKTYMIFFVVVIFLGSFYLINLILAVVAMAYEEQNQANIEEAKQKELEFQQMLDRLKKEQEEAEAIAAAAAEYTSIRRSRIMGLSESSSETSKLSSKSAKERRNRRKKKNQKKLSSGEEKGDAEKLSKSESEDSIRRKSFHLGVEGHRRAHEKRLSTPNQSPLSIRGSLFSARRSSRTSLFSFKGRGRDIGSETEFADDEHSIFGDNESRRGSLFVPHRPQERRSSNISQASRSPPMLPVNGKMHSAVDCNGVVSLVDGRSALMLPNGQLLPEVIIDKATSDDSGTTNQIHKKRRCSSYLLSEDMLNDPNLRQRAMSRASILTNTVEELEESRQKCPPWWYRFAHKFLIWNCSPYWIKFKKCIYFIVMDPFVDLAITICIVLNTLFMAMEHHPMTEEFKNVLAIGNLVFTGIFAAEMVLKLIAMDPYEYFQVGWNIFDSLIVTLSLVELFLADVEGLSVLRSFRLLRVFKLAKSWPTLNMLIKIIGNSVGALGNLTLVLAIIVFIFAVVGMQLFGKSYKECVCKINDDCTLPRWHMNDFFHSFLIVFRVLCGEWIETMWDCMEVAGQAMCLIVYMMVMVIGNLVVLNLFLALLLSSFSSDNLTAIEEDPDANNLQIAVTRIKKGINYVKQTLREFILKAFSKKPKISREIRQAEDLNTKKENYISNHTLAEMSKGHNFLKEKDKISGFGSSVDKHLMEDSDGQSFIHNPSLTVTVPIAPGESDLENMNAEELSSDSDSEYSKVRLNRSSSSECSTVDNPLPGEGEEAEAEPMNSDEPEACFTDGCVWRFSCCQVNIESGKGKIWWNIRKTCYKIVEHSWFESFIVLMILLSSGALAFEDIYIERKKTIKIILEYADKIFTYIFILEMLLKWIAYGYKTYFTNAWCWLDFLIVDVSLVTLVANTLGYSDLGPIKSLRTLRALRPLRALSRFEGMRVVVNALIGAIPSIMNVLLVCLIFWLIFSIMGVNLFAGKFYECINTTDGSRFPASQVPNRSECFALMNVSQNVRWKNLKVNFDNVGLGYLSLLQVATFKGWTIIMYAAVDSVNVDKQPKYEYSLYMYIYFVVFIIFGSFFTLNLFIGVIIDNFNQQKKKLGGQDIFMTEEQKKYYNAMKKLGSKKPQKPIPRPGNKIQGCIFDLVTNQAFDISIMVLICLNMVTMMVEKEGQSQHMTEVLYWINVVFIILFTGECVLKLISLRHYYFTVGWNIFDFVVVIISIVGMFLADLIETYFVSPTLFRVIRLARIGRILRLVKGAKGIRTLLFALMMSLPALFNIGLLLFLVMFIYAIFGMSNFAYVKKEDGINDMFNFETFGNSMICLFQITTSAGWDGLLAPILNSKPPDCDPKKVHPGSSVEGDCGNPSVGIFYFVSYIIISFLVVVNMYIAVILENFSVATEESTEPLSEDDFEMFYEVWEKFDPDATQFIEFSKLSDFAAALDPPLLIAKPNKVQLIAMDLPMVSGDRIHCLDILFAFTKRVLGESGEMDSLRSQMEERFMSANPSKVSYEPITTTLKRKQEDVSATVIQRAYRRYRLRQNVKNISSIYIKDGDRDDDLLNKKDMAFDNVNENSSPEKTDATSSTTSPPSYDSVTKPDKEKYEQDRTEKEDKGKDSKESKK
Chain of Sodium channel protein type 5 subunit alpha (Q14524 whole entry): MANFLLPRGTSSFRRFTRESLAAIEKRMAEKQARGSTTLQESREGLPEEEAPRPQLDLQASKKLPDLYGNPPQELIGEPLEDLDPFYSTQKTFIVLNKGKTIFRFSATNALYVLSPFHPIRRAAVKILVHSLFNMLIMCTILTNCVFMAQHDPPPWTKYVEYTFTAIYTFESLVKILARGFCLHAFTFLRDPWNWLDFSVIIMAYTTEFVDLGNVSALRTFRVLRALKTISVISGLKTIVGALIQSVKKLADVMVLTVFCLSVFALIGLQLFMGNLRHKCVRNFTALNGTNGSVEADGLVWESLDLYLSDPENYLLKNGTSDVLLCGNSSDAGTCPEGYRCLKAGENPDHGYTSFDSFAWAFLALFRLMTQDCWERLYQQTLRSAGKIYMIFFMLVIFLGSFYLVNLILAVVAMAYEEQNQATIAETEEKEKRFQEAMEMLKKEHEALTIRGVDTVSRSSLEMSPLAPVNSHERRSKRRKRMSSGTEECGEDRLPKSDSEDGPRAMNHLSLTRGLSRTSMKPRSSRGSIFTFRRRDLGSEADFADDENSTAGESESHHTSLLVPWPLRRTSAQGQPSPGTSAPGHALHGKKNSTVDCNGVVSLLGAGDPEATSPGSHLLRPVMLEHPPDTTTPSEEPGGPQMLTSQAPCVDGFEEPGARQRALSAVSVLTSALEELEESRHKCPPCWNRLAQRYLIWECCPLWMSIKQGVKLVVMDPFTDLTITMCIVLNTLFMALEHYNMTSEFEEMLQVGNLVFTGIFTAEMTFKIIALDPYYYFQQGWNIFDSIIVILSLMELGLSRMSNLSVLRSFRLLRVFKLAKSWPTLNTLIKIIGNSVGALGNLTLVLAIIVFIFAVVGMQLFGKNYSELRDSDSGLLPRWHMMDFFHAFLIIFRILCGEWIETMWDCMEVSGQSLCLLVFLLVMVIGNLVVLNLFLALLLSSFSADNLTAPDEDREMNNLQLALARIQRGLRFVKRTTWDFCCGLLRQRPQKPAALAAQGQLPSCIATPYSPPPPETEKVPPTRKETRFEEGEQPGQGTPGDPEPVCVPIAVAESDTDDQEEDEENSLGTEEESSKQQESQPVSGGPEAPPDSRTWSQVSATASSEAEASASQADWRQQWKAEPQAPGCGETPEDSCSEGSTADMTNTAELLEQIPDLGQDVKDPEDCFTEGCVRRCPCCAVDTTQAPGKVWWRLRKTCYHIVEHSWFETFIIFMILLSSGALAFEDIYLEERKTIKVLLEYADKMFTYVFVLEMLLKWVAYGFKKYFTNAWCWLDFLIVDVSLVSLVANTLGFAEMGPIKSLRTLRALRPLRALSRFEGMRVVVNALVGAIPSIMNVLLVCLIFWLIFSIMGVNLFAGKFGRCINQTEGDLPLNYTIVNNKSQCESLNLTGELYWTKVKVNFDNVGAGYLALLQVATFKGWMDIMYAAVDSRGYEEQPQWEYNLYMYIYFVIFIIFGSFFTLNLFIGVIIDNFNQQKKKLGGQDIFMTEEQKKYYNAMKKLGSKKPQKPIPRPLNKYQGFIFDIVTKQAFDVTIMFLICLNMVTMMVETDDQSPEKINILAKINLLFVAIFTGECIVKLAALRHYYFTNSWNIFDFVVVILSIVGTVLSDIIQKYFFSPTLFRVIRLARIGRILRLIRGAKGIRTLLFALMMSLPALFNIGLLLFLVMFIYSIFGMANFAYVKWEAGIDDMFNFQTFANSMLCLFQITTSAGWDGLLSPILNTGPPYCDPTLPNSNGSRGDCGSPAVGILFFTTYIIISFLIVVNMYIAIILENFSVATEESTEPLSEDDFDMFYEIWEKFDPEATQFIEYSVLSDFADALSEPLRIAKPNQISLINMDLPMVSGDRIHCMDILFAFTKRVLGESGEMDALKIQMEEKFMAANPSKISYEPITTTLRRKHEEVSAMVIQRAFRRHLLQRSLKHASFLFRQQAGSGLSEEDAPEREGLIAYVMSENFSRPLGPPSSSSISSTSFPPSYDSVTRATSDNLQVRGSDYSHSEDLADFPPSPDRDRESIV

As to `COc1cc(C(F)(F)F)ccc1-c1n[nH]c(=O)c2cc(S(=O)(=O)Nc3nccs3)ccc12`, in [1], the apparent permeability coefficient (Papp) is 3.2 ×10⁻⁶ cm/s. Further, the clearance in data set [2] was 40 mL/min/kg. This molecule also had a CL free in data set [3] of 2670 mL/min/kg. Also, in data set [4], the fraction unbound at 0.75 h, 5 µM came to 0.013.
Consider `O=S(=O)(Nc1ncns1)c1ccc2c(-c3ccc(C(F)(F)F)cc3O)cccc2c1`, for which the apparent permeability coefficient (Papp) in data set [1] was under 2 ×10⁻⁶ cm/s. In addition, the figures for the microsomal CLint at 1 µM in data set [5] and in data set [6] were 25 µL/min/mg and 18 µL/min/mg, respectively. The pKa in data set [7] came out at 3.6. Moreover, the unbound share (fraction unbound) at 0.75 h, 5 µM in data set [4] was found to be 0.001.
In the case of `Cc1cc(C(F)(F)F)ccc1-c1cccc2cc(S(=O)(=O)Nc3ncns3)ccc12`, the Papp in data set [1] was over 5 ×10⁻⁶ cm/s. In addition, the microsomal CLint at 1 µM in [5] was 15 µL/min/mg; in [6] it was under 14 µL/min/mg. The molecule further displayed a pKa in data set [7] of 3.6. The recovery in data set [8] was under 50%. In addition, the IC50 in data set [9] is 48 nM. This molecule also came in with a fraction unbound at 0.75 h, 5 µM in data set [4] of 0.001.
Take `COc1cc(C(F)(F)F)ccc1-c1cccc2cc(S(=O)(=O)Nc3cncs3)ccc12`: the Papp in data set [1] was determined as 28 ×10⁻⁶ cm/s. Besides, the microsomal CLint at 1 µM in data set [5] was 46 µL/min/mg; in data set [6], 37 µL/min/mg. The IC50 in [9] is over 30000 nM.
`O=S(=O)(Nc1ncns1)c1ccc2c(-c3ccc(C(F)(F)F)cc3C3=CCNCC3)cccc2c1`: the Papp in data set [1] was 1.3 ×10⁻⁶ cm/s. Moreover, the IC50 is over 30000 nM in data set [10] and 37 nM in data set [9]. Further, the microsomal CLint at 1 µM in [5] and in [6] was under 14 µL/min/mg in each case. The molecule also had a clearance in data set [2] of 90 mL/min/kg. The same molecule yielded a pKa in data set [7] of 3.6. Moreover, the fraction unbound at 0.75 h, 5 µM in data set [4] was 0.1.
As for `Cn1nccc1-c1cc(Cl)ccc1-c1cn(C)c2cc(S(=O)(=O)Nc3ncns3)ccc12`, the Stability result in [11] is recorded as “Stable”. The Drug metabolism result in [12] is “Metabolite_Notdetected”.
Regarding `COc1cc(C(F)(F)F)ccc1-c1cccc2cc(S(=O)(=O)Nc3nccs3)ccc12`, in [1], the Papp was found to be 12 ×10⁻⁶ cm/s. Moreover, the half-inhibitory concentration (IC50) came out at 21000 nM in data set [10] and 590 nM in data set [9]. Besides, the results for the microsomal CLint at 1 µM in [5] and in data set [6] were 25 µL/min/mg and 52 µL/min/mg, respectively. Moreover, the clearance in data set [2] was 0.817 mL/min/kg. The molecule also returned a pKa in data set [7] of 6.7. In [3], this molecule gave a CL free of 817 mL/min/kg. The same molecule showed a fraction unbound at 0.75 h, 5 µM in data set [4] of 0.001.
Take `N#Cc1cc(S(=O)(=O)Nc2ncns2)ccc1Oc1ccc(C(F)(F)F)cc1-c1cn[nH]c1`: in data set [1], the Papp was under 1 ×10⁻⁶ cm/s. Besides, the concentration for half-maximal inhibition (IC50) in [10] was over 30000 nM. Moreover, in [6], the microsomal CLint at 1 µM was 39 µL/min/mg. In data set [2], the clearance is 65 mL/min/kg.
For the molecule `COc1cc(C(F)(F)F)ccc1-c1cccc2cc(S(=O)(=O)Nc3ncccn3)ccc12`, the Papp in data set [1] turned out to be 36 ×10⁻⁶ cm/s. The IC50 in data set [10] was over 30000 nM; in data set [9] it was 1500 nM. For the same molecule, the microsomal CLint at 1 µM in [5] is 17 µL/min/mg; in [6], under 14 µL/min/mg.
For the molecule `COc1cc(C(F)(F)F)ccc1-c1nccc2cc(S(=O)(=O)Nc3nccs3)cnc12`, the Papp in [1] came to 12 ×10⁻⁶ cm/s. In addition, the IC50 in [10] is over 30000 nM.
In the case of `COc1cc(C(F)(F)F)ccc1-c1cccc2cc(S(=O)(=O)Nc3ccncn3)ccc12`, in data set [1], the Papp is 27 ×10⁻⁶ cm/s. The IC50 in data set [10] is over 30000 nM; in data set [9], 510 nM. The microsomal CLint at 1 µM in data set [5] and in data set [6] was under 14 µL/min/mg in each case. In [4], this molecule returned a fraction unbound at 0.75 h, 5 µM of 0.003.
As to `Cn1nccc1-c1cc(C(F)(F)F)ccc1-c1cccc2cc(S(=O)(=O)Nc3ncns3)ccc12`, the apparent permeability (Papp) in data set [1] was under 2 ×10⁻⁶ cm/s. Also, the microsomal CLint at 1 µM in data set [6] stood at 21 µL/min/mg. The same molecule gave a clearance in data set [2] of 158 mL/min/kg.
Regarding `COc1cc(C(F)(F)F)ccc1-c1cccc2cc(S(=O)(=O)Nc3ccccn3)ccc12`, the Papp in [1] was 9.5 ×10⁻⁶ cm/s. In addition, the results for the microsomal CLint at 1 µM in data set [5] and in [6] were 16 µL/min/mg and 25 µL/min/mg, respectively. Further, the IC50 in data set [9] is over 30000 nM.
`COc1cc(C(F)(F)F)ccc1-c1cccc2cc(S(=O)(=O)Nc3ncns3)ccc12`: the Papp in data set [1] was 17 ×10⁻⁶ cm/s. In addition, the microsomal CLint at 1 µM was determined as 15 µL/min/mg in [5] and 18 µL/min/mg in data set [6]. Besides, the clearance in [2] is 86.7 mL/min/kg. The molecule further came in with a pKa in [7] of 3.7. The concentration for half-maximal inhibition (IC50) in data set [9] turned out to be 51 nM. This molecule returned a fraction unbound at 0.75 h, 5 µM in data set [4] of 0.001.
Turning to `COc1cc(C(F)(F)F)ccc1-c1cccc2cc(S(=O)(=O)Nc3cscn3)ccc12`, the apparent permeability coefficient (Papp) in data set [1] was 27 ×10⁻⁶ cm/s. Besides, the concentration for half-maximal inhibition (IC50) in data set [10] was 21000 nM; in data set [9] it was 1400 nM. Also, the microsomal CLint at 1 µM in [5] and in data set [6] was under 14 µL/min/mg each time. In addition, the pKa in [7] was 7.2.
As for `O=S(=O)(Nc1ncns1)c1ccc2c(-c3ccc(C(F)(F)F)cc3Br)cccc2c1`, the apparent permeability (Papp) in data set [1] was over 5 ×10⁻⁶ cm/s. Besides, the IC50 in data set [10] was 21000 nM; in data set [9], 160 nM. The microsomal CLint at 1 µM in data set [5] and in data set [6] was under 14 µL/min/mg in each case. The same molecule showed a clearance in [2] of 4 mL/min/kg. In addition, in [7], the pKa amounted to 3.6. The same molecule had a CL free in data set [3] of 1330 mL/min/kg. Besides, the recovery in data set [8] is under 50%. The molecule also came in with a free fraction (fraction unbound) at 0.75 h, 5 µM in data set [4] of 0.003.
In the case of `Cn1nccc1-c1cc(C(F)(F)F)ccc1-c1cn(C)c2cc(S(=O)(=O)Nc3ncns3)ccc12`, in data set [1], the Papp was found to be 1.3 ×10⁻⁶ cm/s. The IC50 is over 30000 nM in [10] and 120 nM in [9]. Further, in data set [6], the microsomal CLint at 1 µM is 19 µL/min/mg. The same molecule had a clearance in [2] of 68.3 mL/min/kg. For the same molecule, in [13], the “Ratio IC50” value was over 200.
Consider `COc1cc(C(F)(F)F)ccc1-c1cnnc2cc(S(=O)(=O)Nc3nccs3)ccc12`, for which the Papp in data set [1] is 36 ×10⁻⁶ cm/s. In [2], this molecule had a clearance of 18.3 mL/min/kg. For the same molecule, the CL free in data set [3] was 1350 mL/min/kg. This molecule returned a free fraction (fraction unbound) at 0.75 h, 5 µM in [4] of 0.014.
Consider `COc1cc(C(F)(F)F)ccc1-c1nccc2cc(S(=O)(=O)Nc3nccs3)ccc12`, for which the Papp in [1] worked out at 34 ×10⁻⁶ cm/s. Further, in data set [10], the IC50 was over 30000 nM. The clearance in data set [2] was 3 mL/min/kg. Besides, in [3], the CL free was 250 mL/min/kg. The same molecule yielded a free fraction (fraction unbound) at 0.75 h, 5 µM in data set [4] of 0.012.

One may read the Papp as a coefficient for how fast a substance crosses the barrier. As usually defined, the clearance is a measure of how efficiently the substance is removed, as volume per time. High values mean efficient removal, low ones inefficient removal. By fraction unbound is commonly meant the share of the substance not bound to proteins or other matrix. Read a low fraction unbound as little free substance. One may read the pKa as the pH at which an ionisable group is half protonated. A low value points to a group that gives up its proton readily. As usually defined, the IC50 is the concentration needed to halve the response being measured.
